The source of these data is BindingDB's records for PubMed 34730959 (The University of Sydney, 2022).

The target of this experiment is Procathepsin L (Homo sapiens, UniProt P07711). Kind of experiment: Inhibition of human recombinant Cathepsin L assessed remaining activity using Z-FR-AMC as substrate incubated for 30 mins by fluorometric assay. The gist of the method: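 Recombinant human cathepsins: L, B, V and K at 1.11 nM, S at 4.44 nM. Each was preincubated 30 min at 25 °C with 3333 to 0.006 nM compound. Z-FR-AMC was added at 40 μM final. AMC release rate over 0–30 min was compared with DMSO (ex/em 360/460). IC50 from four technical replicates.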
Procathepsin L, sequence (P07711 whole entry): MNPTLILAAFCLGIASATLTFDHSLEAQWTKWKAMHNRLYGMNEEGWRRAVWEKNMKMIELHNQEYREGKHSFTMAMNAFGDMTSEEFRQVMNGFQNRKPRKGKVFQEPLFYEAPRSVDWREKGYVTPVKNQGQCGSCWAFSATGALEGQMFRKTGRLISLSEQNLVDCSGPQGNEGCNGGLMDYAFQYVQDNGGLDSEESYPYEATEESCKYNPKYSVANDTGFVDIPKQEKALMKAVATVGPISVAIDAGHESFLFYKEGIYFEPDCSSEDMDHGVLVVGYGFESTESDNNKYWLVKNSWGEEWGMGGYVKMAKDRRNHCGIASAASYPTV

In general, IC50 refers to the point on the concentration scale where inhibition reaches its midpoint. With `COC1=CC(=O)N(C(=O)/C=C/[C@H](C)NC(=O)[C@H](CCc2ccccc2)NC(=O)[C@H](CC2CCCCC2)NC(=O)[C@H](C(C)C)N(C)C)[C@H]1Cc1c[nH]c2ccccc12`, the IC50 came out at 6 pM.
